From ChEMBL document CHEMBL4706620, “Design, synthesis, biological activity evaluation of 3-(4-phenyl-1H-imidazol-2-yl)-1H-pyrazole derivatives as potent JAK 2/3 and aurora A/B kinases multi-targeted inhibitors” (Eur J Med Chem, 2021)
The source made the active and inactive calls. The rule behind the calls is not given here.

Key:
Aurora kinase A = target: T1, Aurora kinase A (Homo sapiens, UniProt O14965); experiment: Inhibition of Aurora A (unknown origin) incubated for 40 mins in presence of ATP by Kinase-glo luminescence assay
T1 sequence (O14965 whole entry): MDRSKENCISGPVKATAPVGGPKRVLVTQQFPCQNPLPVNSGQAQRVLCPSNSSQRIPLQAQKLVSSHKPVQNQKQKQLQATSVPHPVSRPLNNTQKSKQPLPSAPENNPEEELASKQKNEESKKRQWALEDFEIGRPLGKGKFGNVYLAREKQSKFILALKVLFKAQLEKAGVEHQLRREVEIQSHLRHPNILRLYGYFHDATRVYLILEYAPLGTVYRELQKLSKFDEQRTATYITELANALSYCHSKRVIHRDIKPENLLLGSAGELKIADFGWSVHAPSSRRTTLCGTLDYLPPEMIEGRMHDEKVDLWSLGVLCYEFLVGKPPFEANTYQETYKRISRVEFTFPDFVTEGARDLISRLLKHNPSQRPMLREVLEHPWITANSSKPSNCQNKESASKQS

HCT-116 [1] = experiment: Antiproliferative activity against human HCT116 cells assessed as reduction in cell growth measured after 72 hrs by CCK8 assay; type: functional, cell-based; settings: HCT-116, 72 h
JAK2/JAK3 (Homo sapiens) [2] = target: T2, JAK2/JAK3 (Homo sapiens) (UniProt P52333+O60674); experiment: Inhibition of JAK2/3 in human K562 cells assessed as inhibition of STAT3 phosphorylation at 1 to 20 uM measured after 48 hrs by Western blot analysis; type: cell-based; settings: dose 1-20 µM
Outline: (§1)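 K562 or HCT116 cells treated 48 h at 1, 10 and 20 µM alongside untreated control; lysed in cold RIPA, protein by BCA, SDS-PAGE, nitrocellulose transfer, 5% milk block, primary antibody overnight at 4 °C, secondary 1 h; p-Aurora A, p-Aurora B, p-STAT3, p-STAT5 probed with GAPDH loading control.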

JAK2/JAK3 (Homo sapiens) [3] = target: T2, JAK2/JAK3 (Homo sapiens); experiment: Inhibition of JAK2/3 in human K562 cells assessed as inhibition of STAT5 phosphorylation at 1 to 20 uM measured after 48 hrs by Western blot analysis; type: cell-based; settings: dose 1-20 µM; outline: as §1
JAK2/JAK3 (Homo sapiens) [4] = target: T2, JAK2/JAK3 (Homo sapiens); experiment: Inhibition of JAK2/3 in human HCT116 cells assessed as inhibition of STAT3 phosphorylation at 1 to 20 uM measured after 48 hrs by Western blot analysis; type: cell-based; settings: HCT-116, dose 1-20 µM; outline: as §1
JAK2/JAK3 (Homo sapiens) [5] = target: T2, JAK2/JAK3 (Homo sapiens); experiment: Inhibition of JAK2/3 in human HCT116 cells assessed as inhibition of STAT5 phosphorylation at 1 to 20 uM measured after 48 hrs by Western blot analysis; type: cell-based; settings: HCT-116, dose 1-20 µM; outline: as §1
[6] = target: T3, Aurora kinase A (Homo sapiens) (UniProt O14965); experiment: Inhibition of Aurora A phosphorylation in human K562 cells incubated for 48 hrs by Western blot analysis; type: cell-based; settings: dose 1-20 µM; outline: as §1
T3 sequence (whole entry): T1 sequence (O14965 whole entry)

[7] = target: T3, Aurora kinase A (Homo sapiens); experiment: Inhibition of Aurora A phosphorylation in human HCT116 cells incubated for 48 hrs by Western blot analysis; type: cell-based; settings: HCT-116, dose 1-20 µM; outline: as §1
Aurora kinase B = Aurora kinase B (Homo sapiens, UniProt Q96GD4); experiment: Inhibition of Aurora B phosphorylation in human HCT116 cells incubated for 48 hrs by Western blot analysis; type: cell-based; settings: HCT-116, dose 1-20 µM; outline: as §1
K562 [8] = experiment: Cell cycle arrest in human K562 cells assessed as accumulation of diploid cells at G1 phase at 1 uM incubated for 48 hrs by propidium iodide staining based flow cytometric analysis (reference value: 56.33 %); type: functional
K562 [9] = experiment: Cell cycle arrest in human K562 cells assessed as accumulation of diploid cells at G2 phase at 1 uM incubated for 48 hrs by propidium iodide staining based flow cytometric analysis (reference value: 7.73 %); type: functional
K562 [10] = experiment: Cell cycle arrest in human K562 cells assessed as accumulation of diploid cells at S phase at 1 uM incubated for 48 hrs by propidium iodide staining based flow cytometric analysis (reference value: 35.94 %); type: functional
K562 [11] = experiment: Cell cycle arrest in human K562 cells assessed as accumulation at […] phase at 1 uM incubated for 48 hrs by propidium iodide staining based flow cytometric analysis (reference value: 1.90 %); type: functional
K562 [12] = experiment: Cell cycle arrest in human K562 cells assessed as accumulation of diploid cells at G1 phase at 10 uM incubated for 48 hrs by propidium iodide staining based flow cytometric analysis (reference value: 56.33 %); type: functional
K562 [13] = experiment: Cell cycle arrest in human K562 cells assessed as accumulation of diploid cells at G2 phase at 10 uM incubated for 48 hrs by propidium iodide staining based flow cytometric analysis (reference value: 7.73 %); type: functional
K562 [14] = experiment: Cell cycle arrest in human K562 cells assessed as accumulation of diploid cells at G1 phase at 20 uM incubated for 48 hrs by propidium iodide staining based flow cytometric analysis (reference value: 56.33 %); type: functional
K562 [15] = experiment: Cell cycle arrest in human K562 cells assessed as accumulation at […] phase at 20 uM incubated for 48 hrs by propidium iodide staining based flow cytometric analysis (reference value: 1.90 %); type: functional
HCT-116 [16] = experiment: Cell cycle arrest in human HCT116 cells assessed as accumulation of diploid cells at G2 phase at 1 uM incubated for 48 hrs by propidium iodide staining based flow cytometric analysis (reference value: 10.46 %); type: functional
Homo sapiens = species on record: Homo sapiens; experiment: Selectivity for JAK2 (unknown origin) over Aurora B (unknown origin)
HCT-116 [17] = experiment: Cell cycle arrest in human HCT116 cells assessed as accumulation of diploid cells at G1 phase at 10 uM incubated for 48 hrs by propidium iodide staining based flow cytometric analysis (reference value: 77.62 %); type: functional
HCT-116 [18] = experiment: Cell cycle arrest in human HCT116 cells assessed as accumulation of diploid cells at S phase at 10 uM incubated for 48 hrs by propidium iodide staining based flow cytometric analysis (reference value: 11.92 %); type: functional
HCT-116 [19] = experiment: Cell cycle arrest in human HCT116 cells assessed as accumulation of diploid cells at S phase at 20 uM incubated for 48 hrs by propidium iodide staining based flow cytometric analysis (reference value: 11.92 %); type: functional

T2 sequence (O60674 whole entry, looked up): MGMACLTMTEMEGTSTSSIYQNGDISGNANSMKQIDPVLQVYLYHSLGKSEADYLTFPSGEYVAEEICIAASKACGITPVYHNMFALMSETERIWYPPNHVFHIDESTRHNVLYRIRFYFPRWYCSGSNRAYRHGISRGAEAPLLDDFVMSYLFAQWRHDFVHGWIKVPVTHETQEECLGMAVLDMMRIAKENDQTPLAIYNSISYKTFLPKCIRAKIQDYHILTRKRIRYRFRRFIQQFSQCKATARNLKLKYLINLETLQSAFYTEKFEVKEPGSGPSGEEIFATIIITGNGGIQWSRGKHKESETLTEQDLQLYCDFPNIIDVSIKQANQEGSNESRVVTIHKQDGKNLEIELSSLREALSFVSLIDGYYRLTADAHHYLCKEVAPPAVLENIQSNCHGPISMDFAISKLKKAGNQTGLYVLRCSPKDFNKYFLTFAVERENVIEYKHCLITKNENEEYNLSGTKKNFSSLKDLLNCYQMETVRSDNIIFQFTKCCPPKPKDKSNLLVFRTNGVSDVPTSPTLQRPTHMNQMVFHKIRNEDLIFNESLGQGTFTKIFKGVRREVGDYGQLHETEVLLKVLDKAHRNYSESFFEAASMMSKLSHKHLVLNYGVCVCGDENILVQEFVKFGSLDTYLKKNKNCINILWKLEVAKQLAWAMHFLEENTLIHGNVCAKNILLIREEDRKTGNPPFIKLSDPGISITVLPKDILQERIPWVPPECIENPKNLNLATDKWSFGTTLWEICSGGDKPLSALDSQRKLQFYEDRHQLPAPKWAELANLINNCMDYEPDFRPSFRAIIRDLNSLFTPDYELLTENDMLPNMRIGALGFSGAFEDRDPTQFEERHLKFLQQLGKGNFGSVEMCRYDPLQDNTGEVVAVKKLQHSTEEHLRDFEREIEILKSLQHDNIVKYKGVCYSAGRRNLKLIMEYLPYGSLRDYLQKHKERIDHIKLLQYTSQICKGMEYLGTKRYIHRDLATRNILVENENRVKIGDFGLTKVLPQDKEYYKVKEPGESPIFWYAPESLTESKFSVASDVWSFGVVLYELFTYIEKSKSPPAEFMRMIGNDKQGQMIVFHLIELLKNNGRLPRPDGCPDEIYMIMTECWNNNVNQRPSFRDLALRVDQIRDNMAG
T2 sequence (P52333 whole entry, looked up): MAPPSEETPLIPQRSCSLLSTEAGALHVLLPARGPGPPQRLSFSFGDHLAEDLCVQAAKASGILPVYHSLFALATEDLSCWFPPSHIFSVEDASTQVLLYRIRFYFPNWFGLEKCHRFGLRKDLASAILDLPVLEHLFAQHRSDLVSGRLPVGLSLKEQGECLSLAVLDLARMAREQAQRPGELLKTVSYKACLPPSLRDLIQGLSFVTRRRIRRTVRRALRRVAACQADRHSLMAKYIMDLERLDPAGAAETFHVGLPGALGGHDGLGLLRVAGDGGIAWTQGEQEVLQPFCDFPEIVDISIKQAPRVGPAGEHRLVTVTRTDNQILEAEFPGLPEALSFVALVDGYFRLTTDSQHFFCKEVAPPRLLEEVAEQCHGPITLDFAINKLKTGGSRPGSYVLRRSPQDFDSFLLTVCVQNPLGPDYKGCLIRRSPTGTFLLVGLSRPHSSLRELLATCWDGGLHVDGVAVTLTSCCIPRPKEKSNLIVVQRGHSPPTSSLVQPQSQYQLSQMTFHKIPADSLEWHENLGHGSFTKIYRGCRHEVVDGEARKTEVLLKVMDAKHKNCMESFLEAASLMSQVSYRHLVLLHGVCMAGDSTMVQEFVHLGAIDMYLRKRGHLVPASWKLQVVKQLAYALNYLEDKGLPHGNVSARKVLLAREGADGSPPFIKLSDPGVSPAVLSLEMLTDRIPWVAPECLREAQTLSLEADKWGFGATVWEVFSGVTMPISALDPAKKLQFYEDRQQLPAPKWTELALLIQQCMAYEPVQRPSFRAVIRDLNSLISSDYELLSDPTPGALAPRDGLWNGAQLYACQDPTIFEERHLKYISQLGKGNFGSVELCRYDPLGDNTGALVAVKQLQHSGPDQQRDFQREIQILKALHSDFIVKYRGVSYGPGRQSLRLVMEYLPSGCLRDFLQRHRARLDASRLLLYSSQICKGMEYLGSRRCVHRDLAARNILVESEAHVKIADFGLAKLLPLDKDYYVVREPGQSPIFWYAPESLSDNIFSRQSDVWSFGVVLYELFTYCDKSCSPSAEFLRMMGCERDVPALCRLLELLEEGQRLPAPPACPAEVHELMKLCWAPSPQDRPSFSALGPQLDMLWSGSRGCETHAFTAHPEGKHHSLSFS
Chain of Aurora kinase B (Q96GD4 whole entry): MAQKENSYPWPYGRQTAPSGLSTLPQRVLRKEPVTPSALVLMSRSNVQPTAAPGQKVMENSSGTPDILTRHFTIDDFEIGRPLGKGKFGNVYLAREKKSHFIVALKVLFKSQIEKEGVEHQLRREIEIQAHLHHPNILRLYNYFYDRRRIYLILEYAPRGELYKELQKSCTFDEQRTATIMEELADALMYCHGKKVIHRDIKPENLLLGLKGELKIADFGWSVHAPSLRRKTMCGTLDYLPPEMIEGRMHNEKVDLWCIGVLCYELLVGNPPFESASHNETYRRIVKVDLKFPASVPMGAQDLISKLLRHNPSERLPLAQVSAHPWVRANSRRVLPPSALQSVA

O=C(Nc1c[nH]nc1-c1nc(-c2ccc(CN3CCOCC3)cc2)c[nH]1)c1cccc(Cl)c1
IC50 (Aurora kinase A): 0.939 µM
IC50 (HCT-116 [1]): 15.1 µM
inhibition (JAK2/JAK3 (Homo sapiens) [2]): Active
inhibition (JAK2/JAK3 (Homo sapiens) [3]): Active
inhibition (JAK2/JAK3 (Homo sapiens) [4]): Active
inhibition (JAK2/JAK3 (Homo sapiens) [5]): Active
inhibition [6]: Dose-dependent effect
inhibition [7]: Dose-dependent effect
inhibition (Aurora kinase B): Dose-dependent effect
Activity (K562 [8]): 56.05%
Activity (K562 [9]): 8.12%
Activity (K562 [10]): 35.82%
Activity (K562 [11]): 1.9%
Activity (K562 [12]): 47.87%
Activity (K562 [13]): 16.27%
Activity (K562 [14]): 45.9%
Activity (K562 [15]): 2.06%
Activity (HCT-116 [16]): 13.34%
Selectivity ratio (Homo sapiens): 20
Activity (HCT-116 [17]): 66.57%
Activity (HCT-116 [18]): 17.27%
Activity (HCT-116 [19]): 17.92%
